Data: ChEMBL document CHEMBL4359838, “Glucopyranosylidene-spiro-imidazolinones, a New Ring System: Synthesis and Evaluation as Glycogen Phosphorylase Inhibitors by Enzyme Kinetics and X-ray Crystallography” (J Med Chem, 2019)
The source made the active and inactive calls. No cut-off for these calls is given here.

Experiments:
[1] = Inhibition of rabbit muscle Glycogen phosphorylase b using glucose-1-phosphate as substrate in presence of AMP; design: species or system Oryctolagus cuniculus
Outline: (§1)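 Rabbit muscle GPb (3 μg/mL) was assayed at 30 °C for glycogen synthesis in 30 mM imidazole/HCl pH 6.8 with 60 mM KCl, 0.6 mM EDTA, 0.6 mM DTT, 0.2% w/v glycogen and 1 mM AMP. Glc-1-P was varied (2, 3, 4, 6, 10 mM) at several inhibitor concentrations. Pi release gave initial rates; Ki came from Km(app) versus [inhibitor] by nonlinear regression.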

Oryctolagus cuniculus = species on record: Oryctolagus cuniculus; assay: Inhibition of rabbit muscle Glycogen phosphorylase b at 625 uM using glucose-1-phosphate as substrate in presence of AMP relative to control
Homo sapiens [2] = species on record: Homo sapiens; assay: Competitive inhibition of human liver Glycogen phosphorylase a up to 180 uM using glucose-1-phosphate as substrate by Lineweaver-Burk plot analysis
Outline: (§2)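 Human liver GPa (1 μg/mL) assayed at 30 °C toward glycogen synthesis in 30 mM imidazole/HCl pH 6.8 with 60 mM KCl, 0.6 mM EDTA, 0.6 mM DTT, 0.2% w/v glycogen and no AMP. Glc-1-P was varied at 1, 2, 3, 4 and 6 mM against several inhibitor levels. Released Pi was read; Ki came from Km(app) versus [inhibitor] by weighted nonlinear regression.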

[3] = Inhibition of rabbit muscle Glycogen phosphorylase a using glucose-1-phosphate as substrate; design: species or system Oryctolagus cuniculus
Outline: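 Rabbit muscle GPa (3 μg/mL) was run at 30 °C in the glycogen-synthesis direction in 30 mM imidazole/HCl pH 6.8 containing 60 mM KCl, 0.6 mM EDTA, 0.6 mM DTT and 0.2% w/v glycogen, without AMP. Glc-1-P was 2, 3, 4, 6 and 10 mM with varied inhibitor. Inorganic phosphate release was measured; Ki came from the Km(app) versus [inhibitor] fit.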

[4] = Inhibition of human liver Glycogen phosphorylase a using glucose-1-phosphate as substrate; outline: as §2
Homo sapiens [5] = species on record: Homo sapiens; assay: Competitive inhibition of human liver Glycogen phosphorylase a up to 650 uM using glucose-1-phosphate as substrate by Lineweaver-Burk plot analysis; outline: as §2
Homo sapiens [6] = species on record: Homo sapiens; assay: Competitive inhibition of human liver Glycogen phosphorylase a up to 10 uM using glucose-1-phosphate as substrate by Lineweaver-Burk plot analysis; outline: as §2
Homo sapiens [7] = species on record: Homo sapiens; assay: Competitive inhibition of human liver Glycogen phosphorylase a up to 35 uM using glucose-1-phosphate as substrate by Lineweaver-Burk plot analysis; outline: as §2
Homo sapiens [8] = species on record: Homo sapiens; assay: Competitive inhibition of human liver Glycogen phosphorylase a up to 3 uM using glucose-1-phosphate as substrate by Lineweaver-Burk plot analysis; outline: as §2
[9] = Inhibition of Glycogen phosphorylase in human HepG2 cells incubated for 2 hrs; assay type: cell-based
Outline: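 HepG2 cells were precultured in 25 mmol/L glucose with 10 nM insulin to load glycogen. They were then shifted to 5 mmol/L glucose with inhibitor at 80–516 μM for 2 h to drive glycogenolysis. GP activity was read spectrophotometrically in the whole homogenate, and IC50 was derived from the concentration series.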

HepG2 = assay: Cytotoxicity against human HepG2 cells at 80 to 516 uM incubated for 2 hrs; assay type: cell-based; conditions: hepg2, 2 h
Homo sapiens [10] = species on record: Homo sapiens; assay: Competitive inhibition of human liver Glycogen phosphorylase a up to 1000 uM using glucose-1-phosphate as substrate by Lineweaver-Burk plot analysis
[11] = Inhibition of rabbit muscle Glycogen phosphorylase b using alpha-D-glucose-1-phosphate as substrate in presence of AMP by dixon plot analysis; design: species or system Oryctolagus cuniculus; outline: as §1

| Ki [1] | inhibition (Oryctolagus cuniculus) | Ki [3] | Ki [4] | SMILES | other results |
| --- | --- | --- | --- | --- | --- |
| 5.1 µM | – | – | – | O=C1NC(=S)N[C@@]12O[C@H](CO)[C@@H](O)[C@H](O)[C@H]2O | – |
| – | inactive | – | – | O=C1N=C(c2ccc(C(F)(F)F)cc2)N[C@]12O[C@H](CO)[C@@H](O)[C@H](O)[C@H]2O | – |
| 136 µM | – | 34.2 µM | 96.7 µM | O=C1N=C(c2ccccc2)N[C@]12O[C@H](CO)[C@@H](O)[C@H](O)[C@H]2O | inhibition (Homo sapiens [2]): Active |
| – | 25% | 212 µM | 371 µM | O=C1N=C(c2ccc3ccccc3c2)N[C@]12O[C@H](CO)[C@@H](O)[C@H](O)[C@H]2O | inhibition (Homo sapiens [5]): Active |
| 9 µM | – | 4.5 µM | 8.4 µM | O=C1N=C(c2ccccc2)N[C@@]12O[C@H](CO)[C@@H](O)[C@H](O)[C@H]2O | inhibition (Homo sapiens [6]): Active |
| 105 to 320 µM | – | – | – | O=C1NC(=O)[C@]2(N1)O[C@H](CO)[C@@H](O)[C@H](O)[C@H]2O | – |
| 13 µM | – | 6.6 µM | 22.2 µM | O=C1N=C(c2cccc3ccccc23)N[C@@]12O[C@H](CO)[C@@H](O)[C@H](O)[C@H]2O | inhibition (Homo sapiens [7]): Active |
| 3.1 µM | – | – | – | O=C1NC(=O)[C@@]2(N1)O[C@H](CO)[C@@H](O)[C@H](O)[C@H]2O | – |
| 2.11 µM | – | 1.13 µM | 1.72 µM | O=C1N=C(c2ccc3ccccc3c2)N[C@@]12O[C@H](CO)[C@@H](O)[C@H](O)[C@H]2O | inhibition (Homo sapiens [8]): Active; IC50 [9]: 177 µM; Activity (HepG2): Non-Toxic |
| – | inactive | 653 µM | 1170 µM | O=C1N=C(c2cccc3ccccc23)N[C@]12O[C@H](CO)[C@@H](O)[C@H](O)[C@H]2O | inhibition (Homo sapiens [10]): Active |
| – | – | – | – | OC[C@H]1O[C@]2(ON=C(c3ccccc3)S2)[C@H](O)[C@@H](O)[C@@H]1O | Ki [11]: 26 µM |
| – | inactive | – | – | O=C1N=C(c2ccc(C(F)(F)F)cc2)N[C@@]12O[C@H](CO)[C@@H](O)[C@H](O)[C@H]2O | – |
